Measured values taken from ChEMBL document CHEMBL1132183 (J Med Chem, 1999).

Key:
[1] = target: T1, 5-hydroxytryptamine receptor 1A (Homo sapiens, UniProt P08908); experiment: Displacement of [3H]8-hydroxy-2-(di-n-propylamino)tetralin from human 5-hydroxytryptamine 1A receptor
T1 sequence (P08908 whole entry): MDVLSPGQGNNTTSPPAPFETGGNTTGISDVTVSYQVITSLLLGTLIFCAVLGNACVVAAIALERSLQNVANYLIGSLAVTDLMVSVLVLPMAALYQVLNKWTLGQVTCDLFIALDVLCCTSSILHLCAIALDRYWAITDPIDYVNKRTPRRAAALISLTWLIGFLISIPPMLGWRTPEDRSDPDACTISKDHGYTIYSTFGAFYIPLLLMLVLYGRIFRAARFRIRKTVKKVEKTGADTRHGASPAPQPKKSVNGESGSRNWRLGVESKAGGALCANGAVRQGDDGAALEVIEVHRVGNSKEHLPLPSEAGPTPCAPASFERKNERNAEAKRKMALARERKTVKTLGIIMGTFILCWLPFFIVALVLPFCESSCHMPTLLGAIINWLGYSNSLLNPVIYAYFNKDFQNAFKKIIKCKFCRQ
In short: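 Membranes of HeLa cells stably transfected with human 5-HT1A (genomic clone G-21), in 50 mM Tris-HCl pH 7.4, 2.5 mM MgCl2, 10 μM pargiline. […] Nonspecific binding defined with 10 μM 5-HT. Filtration, scintillation counting. Ki by Cheng–Prusoff; 2–3 experiments in triplicate.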

[2] = target: T2, Alpha-1B adrenergic receptor (Rattus norvegicus) (UniProt P15823); experiment: Antagonism of Alpha-1B adrenergic receptor subtype (-)-phenylephrine-induced contraction of rat spleen; format: functional, tissue-based
T2 sequence (whole entry): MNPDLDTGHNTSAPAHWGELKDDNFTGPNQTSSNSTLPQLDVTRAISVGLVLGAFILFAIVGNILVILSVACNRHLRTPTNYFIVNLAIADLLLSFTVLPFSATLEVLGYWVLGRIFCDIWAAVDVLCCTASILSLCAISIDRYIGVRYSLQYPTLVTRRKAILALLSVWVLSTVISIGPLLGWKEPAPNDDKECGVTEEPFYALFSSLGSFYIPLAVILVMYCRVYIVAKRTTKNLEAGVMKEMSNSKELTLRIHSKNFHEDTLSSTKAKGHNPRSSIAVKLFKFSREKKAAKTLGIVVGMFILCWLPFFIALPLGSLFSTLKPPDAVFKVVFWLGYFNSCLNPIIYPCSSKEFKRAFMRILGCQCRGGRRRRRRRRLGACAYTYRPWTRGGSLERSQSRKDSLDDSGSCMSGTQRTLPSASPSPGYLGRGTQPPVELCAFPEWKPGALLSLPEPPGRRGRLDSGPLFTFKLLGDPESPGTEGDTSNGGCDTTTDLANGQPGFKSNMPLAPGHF
In short: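 Rat spleen, isometric cumulative (–)-phenylephrine curves at 30-min intervals; first discarded, second taken as control. Antagonist was equilibrated 30 min before the next curve.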

[3] = target: T3, Alpha-1D adrenergic receptor (Rattus norvegicus) (UniProt P23944); experiment: Alpha-1D adrenergic receptor subtype blocking activity (antagonism) against (-)-noradrenaline-induced contraction of rat thoracic aorta.; format: functional, tissue-based
T3 sequence (whole entry): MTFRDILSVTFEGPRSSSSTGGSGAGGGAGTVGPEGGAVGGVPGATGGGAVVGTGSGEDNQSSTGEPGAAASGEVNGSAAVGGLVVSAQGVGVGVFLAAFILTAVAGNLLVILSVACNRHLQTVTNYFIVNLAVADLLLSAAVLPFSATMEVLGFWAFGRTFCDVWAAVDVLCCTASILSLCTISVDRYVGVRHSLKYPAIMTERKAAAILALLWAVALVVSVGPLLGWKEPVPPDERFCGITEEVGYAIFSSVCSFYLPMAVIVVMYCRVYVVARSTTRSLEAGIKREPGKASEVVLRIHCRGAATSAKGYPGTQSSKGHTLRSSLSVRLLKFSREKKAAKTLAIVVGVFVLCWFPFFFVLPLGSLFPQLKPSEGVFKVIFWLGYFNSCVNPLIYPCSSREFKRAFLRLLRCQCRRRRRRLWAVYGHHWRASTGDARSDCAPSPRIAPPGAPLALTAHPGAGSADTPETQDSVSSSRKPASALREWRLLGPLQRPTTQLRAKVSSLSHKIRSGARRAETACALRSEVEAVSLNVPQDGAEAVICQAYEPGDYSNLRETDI
In short: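 Helicoidal strips of rat thoracic aorta under 1 g tension, bath with 0.01 μM desipramine and 1 μM (±)-propranolol, equilibrated ≥1 h. Cumulative (–)-noradrenaline curves at 30-min intervals: first two discarded, third as control, fourth after 30-min antagonist exposure. pKb by Arunlakshana–Schild from EC50 dose ratios at 2–3 antagonist concentrations, each tested four times.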

[4] = target: T4, Alpha-1A adrenergic receptor (Rattus norvegicus) (UniProt P43140); experiment: Antagonist activity against Alpha-1A adrenergic receptor (-)-noradrenaline-induced contraction of rat prostatic vas deferens; format: functional, tissue-based
T4 sequence (whole entry): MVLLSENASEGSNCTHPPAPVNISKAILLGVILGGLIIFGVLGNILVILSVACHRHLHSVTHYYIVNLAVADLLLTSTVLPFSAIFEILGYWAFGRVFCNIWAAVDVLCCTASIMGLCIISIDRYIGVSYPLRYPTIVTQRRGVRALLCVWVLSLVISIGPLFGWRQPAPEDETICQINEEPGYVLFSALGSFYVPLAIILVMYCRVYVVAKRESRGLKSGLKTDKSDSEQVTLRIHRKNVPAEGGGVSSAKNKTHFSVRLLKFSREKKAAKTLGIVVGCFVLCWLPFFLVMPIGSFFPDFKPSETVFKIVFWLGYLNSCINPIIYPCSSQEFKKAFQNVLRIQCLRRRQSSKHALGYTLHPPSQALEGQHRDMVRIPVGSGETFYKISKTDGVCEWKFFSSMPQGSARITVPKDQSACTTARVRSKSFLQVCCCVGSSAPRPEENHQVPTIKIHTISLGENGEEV
In short: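 Isolated rat prostatic vas deferens with 0.01 μM desipramine in the bath. Isotonic cumulative (–)-noradrenaline curves were run at 30-min intervals: first discarded, second as control, then antagonist equilibrated 30 min before a new curve. pKb by Arunlakshana–Schild from dose ratios of EC50, at 2–3 antagonist concentrations, each tested four times.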

[5] = target: Serotonin 2 (5-HT2) receptor (Rattus norvegicus, UniProt P30994+P08909+P14842); experiment: Displacement of [3H]ketanserin from rat brain 5-hydroxytryptamine 2 receptor
In short: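 Rat cerebral cortex membranes (male Sprague–Dawley) in Tris-HCl pH 7.4 with 10 μM pargiline and 0.1% ascorbic acid were incubated 20 min at 37 °C with 0.7–1.3 nM [3H]ketanserin (5-HT2A). Nonspecific binding was defined by 2 μM ketanserin. Bound label was counted after filtration, and Ki was derived by Cheng–Prusoff.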

[6] = target: T5, Alpha-1A adrenergic receptor (Homo sapiens, UniProt P35348); experiment: Displacement of [3H]prazosin from human cloned Alpha-1A adrenergic receptor
T5 sequence (P35348 whole entry): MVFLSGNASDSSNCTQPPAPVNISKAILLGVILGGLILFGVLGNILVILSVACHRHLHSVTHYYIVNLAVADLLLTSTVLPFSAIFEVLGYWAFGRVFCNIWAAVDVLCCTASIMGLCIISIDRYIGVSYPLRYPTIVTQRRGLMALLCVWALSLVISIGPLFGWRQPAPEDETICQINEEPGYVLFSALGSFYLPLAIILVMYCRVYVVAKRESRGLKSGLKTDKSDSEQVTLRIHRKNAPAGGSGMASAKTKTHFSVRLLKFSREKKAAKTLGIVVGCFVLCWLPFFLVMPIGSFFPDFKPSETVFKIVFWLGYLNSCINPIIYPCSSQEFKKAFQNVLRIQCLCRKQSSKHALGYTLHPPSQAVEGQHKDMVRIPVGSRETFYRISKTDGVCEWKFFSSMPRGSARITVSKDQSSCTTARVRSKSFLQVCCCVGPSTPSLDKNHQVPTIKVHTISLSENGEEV
In short: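 CHO cells stably transfected with each human α1 subtype; 30 μg membrane protein in 50 mM Tris-HCl pH 7.4 with 0.1–0.4 nM [3H]prazosin, 30 min at 25 °C. Competitors 1 pM–10 μM. Nonspecific binding defined with 10 μM phentolamine. Filtration, scintillation counting. Ki by Cheng–Prusoff; 2–3 experiments in triplicate.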

| SMILES | Ki [1] [nM] | pKb [2] | pKb [3] | pKb [4] | Log Ki [5] | Ki [6] [nM] |
| --- | --- | --- | --- | --- | --- | --- |
| COc1cccc(OC)c1O[C@@H]1CCC(NCC2COc3ccccc3O2)C1O (stereo in doubt; 7) [listing 1 of 2 here] | 50.1 | – | – | – | – | – |
| OC1C(NCC2COc3ccccc3O2)CC[C@H]1Oc1ccccc1 (stereo in doubt; 3) | – | 6.45 | 7.66 | 5.48 | – | – |
| COc1cccc(OC)c1O[C@@H]1CCC(NCC2COc3ccccc3O2)C1O (stereo in doubt; 8) [listing 1 of 2 here] | – | 6.17 | 6.94 | 5.79 | – | – |
| OC1C(NCC2COc3ccccc3O2)CC[C@H]1Oc1ccccc1 (stereo in doubt; 4) | – | 6.47 | 7.85 | 5.7 | – | – |
| COc1cccc(OC)c1OCCNCC1COc2ccccc2O1 (stereo not drawn) | 2.09 | 8.21 | 8.6 | 9.36 | -6 | 0.427 |

Continued, in another order:

| Ki [1] [nM] | pKb [2] | pKb [3] | pKb [4] | SMILES | Log Ki [5] | Ki [6] [nM] |
| --- | --- | --- | --- | --- | --- | --- |
| 33.9 | – | – | – | COc1cccc(OC)c1O[C@@H]1CCC(NCC2COc3ccccc3O2)C1O (stereo in doubt; 8) [listing 2 of 2 here] | – | – |
| 26.9 | – | – | – | COc1ccccc1O[C@@H]1CCC(NCC2COc3ccccc3O2)C1O (stereo in doubt; 6) [listing 1 of 2 here] | – | – |
| – | 6.8 | 7.3 | 6.56 | COc1ccccc1O[C@@H]1CCC(NCC2COc3ccccc3O2)C1O (stereo in doubt; 6) [listing 2 of 2 here] | – | – |
| – | 6.24 | 7.15 | 5.68 | COc1ccccc1O[C@@H]1CCC(NCC2COc3ccccc3O2)C1O (stereo in doubt; 5) [listing 1 of 2 here] | – | – |
| 24.5 | – | – | – | COc1ccccc1O[C@@H]1CCC(NCC2COc3ccccc3O2)C1O (stereo in doubt; 5) [listing 2 of 2 here] | – | – |
| – | 6.27 | 7.32 | 5.89 | COc1cccc(OC)c1O[C@@H]1CCC(NCC2COc3ccccc3O2)C1O (stereo in doubt; 7) [listing 2 of 2 here] | – | – |
